Screening results as filed in PubChem.
HCV core dimer: blocks dimerization of HCV core protein | actives 0.33% (n = 300,000) | TR-FRET GST/Flag-core106 dimerization, 1536-well | AID 1899 | inhibition, % at 5 µM;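 active means inhibition above the mean of all tested compounds plus 3 SD, set per screening campaign, cut at about 45% in these data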
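Assay system: tagged HCV core106 pair (GST and Flag); medium: KF-containing HEPES buffer, pH 7.45, DTT, CHAPS, BSA; also added: Eu donor and XL665 acceptor anti-tag antibodies; dosing: 5 µM single dose; timing: compound-protein-antibody incubation 4 h at 22.5 °C; signal: TR-FRET 671 and 617 nm emission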
PRMT1 inh: inhibitors of human PRMT1; Q99873; recombinant PRMT1, activity-based probe fluorescence polarization; inhibition, % at 2.79 µM; actives 1.3% (n = 370,000);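 active means inhibition above about 21% made by adding two undisclosed values, limit read from the data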
Target sequence (Q99873 whole entry, looked up): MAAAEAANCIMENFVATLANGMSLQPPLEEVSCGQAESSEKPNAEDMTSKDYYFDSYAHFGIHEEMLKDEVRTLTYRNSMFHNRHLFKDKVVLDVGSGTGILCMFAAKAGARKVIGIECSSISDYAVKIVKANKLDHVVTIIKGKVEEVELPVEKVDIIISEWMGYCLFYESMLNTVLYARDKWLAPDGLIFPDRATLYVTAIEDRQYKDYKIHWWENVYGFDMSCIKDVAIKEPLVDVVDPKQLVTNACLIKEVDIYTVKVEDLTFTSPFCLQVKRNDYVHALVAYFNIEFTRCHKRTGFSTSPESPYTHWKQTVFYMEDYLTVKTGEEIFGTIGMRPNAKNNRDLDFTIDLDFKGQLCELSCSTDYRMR
A3A deaminase: blocks human APOBEC3A ssDNA deamination | P31941 | recombinant A3A, FAM/TAMRA ssDNA deamination fluorescence | inhibition, % at 20 µM | actives 0.41% (n = 330,000);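 active means at least 40% inhibition at 20 µM here, with at most 30% in a related deaminase screen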;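 further: plate controls were A3A with DMSO for no effect and wells lacking A3A enzyme for full effect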
Target sequence (P31941 whole entry, looked up): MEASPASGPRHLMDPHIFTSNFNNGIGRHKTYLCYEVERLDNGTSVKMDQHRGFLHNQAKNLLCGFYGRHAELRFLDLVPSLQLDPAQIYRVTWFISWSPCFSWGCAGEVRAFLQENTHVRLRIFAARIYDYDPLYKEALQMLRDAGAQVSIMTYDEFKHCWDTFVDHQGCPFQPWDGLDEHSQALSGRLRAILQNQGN
HCV NS3 hel inh: inhibitors of Hepatitis C virus NS3 helicase. NS3 helicase DNA unwinding, Cy5 molecular beacon fluorescence. actives 0.56% (n = 290,000). inhibition, % at 10.9 µM;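 active means inhibition above the mean of all tested compounds plus 3 SD, set per campaign, cut at about 35% in these data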;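 further: 0% = DMSO wells and 100% = thioflavine S control wells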
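Material: hepatitis C virus NS3 helicase domain fragment enzyme; measured by: Cy5 fluorescence, 0 and 60 min reads; control set: DMSO and thioflavine S; incubation: 60 min unwinding reaction at 25 °C after ATP addition; read-out basis: % inhibition from 60/0 min fluorescence ratio, DMSO 0%, thioflavine S 100%; repeats: singlicate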
A3G deaminase: APOBEC3G (human) deaminase inhibition | Q9HC16 | recombinant A3G, ssDNA deamination FAM/TAMRA fluorescence | inhibition, % at 20 µM | actives 0.28% (n = 330,000) | AID 493012;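 active means inhibition of at least 40% at 20 µM, with no more than 30% in the related APOBEC3A deaminase screen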;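 further: plate controls were DMSO wells with A3G for no effect and wells lacking A3G enzyme for full effect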
ABHD5 PLIN5 PPI: ABHD5-PLIN5 protein interaction inhibition. Q00G26+Q8WTS1. Split G. princeps luciferase complementation, luminescence, 4 h. inhibition, % at 4 µM. actives 0.78% (n = 360,000). AID 602281;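 active means inhibition above the mean inhibition across every tested compound plus 3 SD, cut at about 22% in these data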;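 further: 0% = DMSO only wells and the 100% control is not disclosed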
APOBEC3A confirm: APOBEC3A (human) deaminase inhibition, confirmed. recombinant A3A, ssDNA deaminase UDG fluorescence assay. AID 493151. inhibition, % at 20 µM. shares compounds with A3A deaminase. actives 63% (n = 1,400);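 active means inhibition reaching a set limit, 80% of the first screen's cutoff, at 20 µM in any replicate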;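 further: plate controls were DMSO wells with A3A for no effect and wells lacking A3A enzyme for full effect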
UDG A3A counter: counter-screen for APOBEC3A inhibitors: UDG; shares compounds with A3A deaminase; UDG counterscreen, FAM/TAMRA uracil oligo fluorescence; inhibition, % at 20 µM; 1,000 tested, under 10 active; AID 504714; call rule not given here
Active calls of the source: *; . = no result shown. A selection: hits, their analogues and other compounds. The true share with any hit is near 2.9%.

SMILES	HCV core dimer	PRMT1 inh	A3A deaminase	HCV NS3 hel inh	A3G deaminase	ABHD5 PLIN5 PPI	APOBEC3A confirm	UDG A3A counter
CCCCn1nnnc1C(c1cc2ccccc2o1)N(CCN(C)C)Cc1ccccc1 (stereo not drawn)	.	1	.	.	.	-2	.	.
C=CCNc1sc(C(=O)c2cccs2)c(N)c1C#N	-27	0	0	0	0	-5	.	.
O=C(NNC(=O)c1cccc(-n2cccc2)c1)c1ccc(F)cc1	52*	7	42*	.	18	-2	28*	-1
CN(c1ccc(Br)cc1)S(=O)(=O)c1ccc2[nH]cc(C(=O)NCCN3CCOCC3)c(=O)c2c1	-4	-2	42*	-13	6	3	-1	.
COc1ccccc1Nc1ccc(C(=O)NCc2cccs2)cn1	5	-3	-3	0	-5	-5	.	.
O=C(COC(=O)Cc1cccc(C(F)(F)F)c1)Nc1cccc2ccccc12	-1	-2	41*	1	-6	-5	6	4
Cn1c(=O)c(C(=O)COC(=O)c2cc(-c3ccco3)nc3ccccc23)c(N)n(CC2CC2)c1=O	57*	.	47*	17	28	.	32*	.
Cc1ccc(NC(=O)C2CCN(C(=O)c3cccs3)CC2)c(C)c1	-2	3	44*	4	14	-14	67*	0
Cc1cc(=O)c(C(=O)O)c(C)n1-c1ccccc1	.	-1	.	.	.	12	.	.
CCc1nc(-c2ccc(C)nc2OC)no1	-5	0	67*	1	19	5	62*	1
N#Cc1cnn2c(=O)[nH]cnc12	.	-6	.	.	.	-3	.	.
O=S(=O)(c1ccccc1Br)N(CC(O)COCc1ccccc1)C1CC1 (stereo not drawn)	.	5	-1	.	-2	-6	.	.
CC(C)(C)C1N=C(c2ccc3ccccc3c2)OC1=O (stereo not drawn)	.	-1	-2	.	-5	-6	.	.
CSc1ccc(S(=O)(=O)N2CCC(C(=O)NCC3CCCO3)CC2)cc1 (stereo not drawn)	-16	4	63*	-1	11	-7	56*	2
Cc1ccc(S(=O)(=O)N2C[C@H]3n4c(=O)ccc(=O)n4C[C@H](OC(=O)NCc4ccccc4)[C@@]3(O)C2)cc1	.	-1	.	.	.	19	.	.
C=CCn1c(SCC(=O)N2N=C(c3ccco3)CC2c2ccco2)nnc1-c1ccncc1 (stereo not drawn)	-3	3	-2	12	-5	2	.	.
COC(=O)C1=C(C)N(Cc2ccc(C(F)(F)F)cc2)C(=NCc2ccccc2C(F)(F)F)NC1c1ccccc1C(F)(F)F (stereo not drawn)	.	3	.	.	.	.	.	.
O=C(CSc1ccccn1)Nc1cccc2ccccc12	6	-4	60*	1	8	-6	44*	-3
O=C(Nc1ccc(NC(=O)c2ccccc2)c2ccccc12)c1ccccc1	.	-1	.	.	.	-3	.	.
O=C(O)c1nsc(Cl)c1Cl	-8	-2	99*	7	-4	-1	-1	-3
COc1ccc(C(=O)NCCCN2CCOCC2)cc1	-5	2	72*	6	-1	-2	-9	-1
COc1ccc(C(C(=O)Nc2c(C)cccc2C)n2c(=O)c(-c3ccccc3)nc3ccccc32)cc1 (stereo not drawn)	.	3	.	.	.	-4	.	.
COc1ccc(Cc2c(C3CCCCC3)nc3cc(C)c(Br)c(C)n23)c(C)c1	.	0	.	.	.	-2	.	.
CCOc1ccc(NC(=S)NCCCN2CCN(c3ccc(OC)cc3)CC2)cc1	-1	-2	-8	-45	-7	4	.	.
N#C/C(=C\c1c[nH]c2ccccc12)C(=O)NCC1CCCO1 (stereo not drawn)	-2	0	63*	-1	22	-1	64*	2
SMILES	HCV core dimer	PRMT1 inh	A3A deaminase	HCV NS3 hel inh	A3G deaminase	ABHD5 PLIN5 PPI	APOBEC3A confirm	UDG A3A counter
CCN1CCN(c2ccc(S(=O)(=O)N3CCCCC3)cc2NC(=O)/C=C/c2ccc(OC(F)F)cc2)CC1	3	6	46*	.	12	15	59*	2
CC[n+]1ccc2cc(OC)c(OC)cc2c1Cc1ccc(OC)c(OC)c1	1	.	69*	5	9	4	43*	.
C[N+](C)(C)CCCNC(=O)c1ccc(/C=N/O)nc1	-1	2	41*	-8	15	2	72*	1
CC(C)CC[n+]1ccccc1/C=C/c1ccc(N(C)C)cc1	-9	0	56*	-23	-13	5	54*	-4
CCn1nc(NC(=O)COC)c2cc3cc(C)ccc3nc21	-1	3	45*	-14	16	9	59*	0
CCOC(=O)c1cnc2c(C)c(Cl)ccc2c1NCCCN1CCOCC1	10	-5	-7	18	-8	9	.	.
CC1CCN(C(=O)CCc2ccc(S(=O)(=O)NC(C)C)cc2)CC1	1	-4	51*	0	-3	0	-7	-3
O=C(O)/C=C/C(=O)Nc1ccc(OC(F)(F)F)cc1	0	1	-4	-4	-5	3	.	.
O=[N+]([O-])c1ccc(S(=O)(=O)NCC(c2ccco2)N2CCc3ccccc3C2)cc1 (stereo not drawn)	0	-2	77*	.	-7	5	-2	-3
Nn1c(Cc2cccc3ccccc23)nnc1SCc1ccc(Cl)c(Cl)c1	-1	2	.	-16	.	1	.	.
CCN1CCN(c2ccc(S(=O)(=O)N3CCCCC3)cc2NC(=O)/C=C/c2ccc([N+](=O)[O-])cc2)CC1	4	-4	40*	.	12	7	18	.
C=CCn1nnnc1SCC(=O)Nc1cccc(C(F)(F)F)c1	-2	0	70*	-2	23	8	81*	-3
CCOC(=O)Cn1c(C)[n+](C)c2cc(Cl)c(Cl)cc21	-5	-1	87*	2	24	-3	81*	2
Cc1ccccc1/C=C/c1cccc[n+]1C	.	-3	84*	14	15	-8	69*	-3
CCSc1ccc2cc(OC)ccc2[n+]1CC	-1	0	78*	-17	28	6	70*	-3
C[C@@H]1ON(C)[C@H]2C[C@H]3c4[nH]c5cccc(-c6ccccc6F)c5c4CCN3C(=O)[C@@H]12	.	4	.	.	.	.	.	.
CC(=O)Nc1ccc(NC(=O)CSc2ccc3nnc(-c4cccnc4)n3n2)cc1	3	-6	3	1	-2	-3	.	.
COc1ccc(C(=O)Oc2ccc(/C=N/Nc3ccc(Cl)c(C(=O)O)c3)cc2OC)cc1	23	10	-4	-18	-2	9	.	.
